Results collected from several papers.
Sample: plasma

| Compound | species | route | dose | setting | endpoint | value |
| --- | --- | --- | --- | --- | --- | --- |
| CC(=O)N(C)[C@H]1CCN(C(=O)c2cnc3c(c2)C[C@](C)(c2ccc(F)cc2)N3)C1 | male human | oral | 15 mg | multiple doses, once daily | AUC(0-inf) | 2.22 µM·h |
| COc1ccc(F)cc1C(=O)NCc1ccc(-c2nn([C@@H](C)C(F)(F)F)c(N)c2C(N)=O)cc1 | human | oral | 200 mg | single dose, fasted, healthy volunteers | AUC(0-inf) | 85100 ng·h/mL |
| N#Cc1cccc(-c2ccc3ncc(-c4cc(F)cc(F)c4)c(N4CCC(N)CC4)c3c2)c1O | male human | oral | 20 mg | single dose | AUC | 2360 ng·h/mL |
| OC[C@H]1O[C@@H](c2cc(Cc3ccc(C4CC4)cc3)c(Cl)c3c2CCO3)[C@H](O)[C@@H](O)[C@@H]1O | human | oral | 0.3 mg | single dose, fed | AUC(0-inf) | 31 ng·h/mL |
| CC(C)n1c(C2CCNCC2)nc2c([N+](=O)[O-])c(Br)c(Br)cc21 | human | oral | 75 mg | patients | AUC(0-t) | 288 ng·h/mL |
| COc1ccc2c(c1)CN(C(=O)CCN1CCC(Cc3ccccc3)CC1)CC[S@@+]2[O-] | male human | intravenous | 0.05 mg/kg | healthy volunteers | AUC(0-inf) | 250 ng·h/mL |
| COc1ccc(-c2c(Nc3ccccn3)[nH]c3c(C4=CCCCC4)c(-c4ccccc4)nn3c2=O)cc1 | human | oral | 150 mg once daily | multiple doses, steady state, patients | AUC(0-t) | 93600 ng·h/mL |
| C=CC(=O)NC1CCN(c2ncc3ncnc(Nc4ccc(Oc5ccc6c(c5)ncn6C)c(C)c4)c3n2)CC1 | male human | intravenous | 100 µg | single dose, healthy volunteers | AUC(0-inf) | 0.00269 µM·h |
| O=C(COc1ccc(Cl)cc1)NC12CC(c3nnc([C@H]4C[C@@H](OC(F)(F)F)C4)o3)(C1)C2 | human | oral | 45 mg | multiple doses, once daily, steady state, healthy volunteers | AUC | 36.5 µM·h |
